pIC50: −log10 of the molar value.
Key:
[1] = tested on: MDA-MB-231; assay: Effect on regrowth of depolymerized microtubule in human MDA-MB-231 cells after drug withdrawal; type: functional, cell-based; conditions: TDE = time-dependent effect
Summary of the method: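 MDA-MB-231/ATCC cells on coverslips were treated at 36 µM in DMEM for 2 h at 37 °C, with nocodazole 20 µM and colchicine 5 µM as controls. Drug was then washed out with PBS and cells incubated in prewarmed DMEM at 37 °C. Cells were fixed at set time points and immunostained for α-tubulin and ninein with DAPI counterstain.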

[2] = Inhibition of bovine tubulin polymerization; set-up: species or system Bos taurus
Summary of the method: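 Purified bovine tubulin incubated at 37 °C in buffer containing 20% glycerol and 1 mM GTP, with test compound at 3.6–36 µM. Polymerization followed kinetically by the increase in fluorescence. Colchicine and paclitaxel served as controls.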

[3] = tested on: K562; assay: (§1) Cytotoxicity against human K562 cells; type: functional
Summary of the method: (§2)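 Tested in the NCI in vitro antitumor screening protocol across a tumor cell line panel. GI₅₀ is the concentration producing a 50% reduction in cell growth.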

[4] = tested on: COLO 205; assay: Cytotoxicity against human COLO205 cells; type: functional; summary of the method: as §2
[5] = tested on: KM12; assay: Cytotoxicity against human KM12 cells; type: functional; summary of the method: as §2
[6] = tested on: SF-268; assay: Cytotoxicity against human SF268 cells; type: functional; summary of the method: as §2
[7] = tested on: SF-295; assay: Cytotoxicity against human SF295 cells; type: functional; summary of the method: as §2
[8] = tested on: SK-MEL-28; assay: Cytotoxicity against human SK-MEL28 cells; type: functional
Summary of the method: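 Tested in the NCI in vitro antitumor screening protocol against human tumour cell lines.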

[9] = tested on: UACC-257; assay: Cytotoxicity against human UACC257 cells; type: functional; summary of the method: as §2
[10] = tested on: IGROV-1; assay: Cytotoxicity against human IGROV1 cells; type: functional; summary of the method: as §2
[11] = tested on: OVCAR-3; assay: Cytotoxicity against human OVCAR-3 cells; type: functional; summary of the method: as §2
[12] = tested on: 786-0; assay: Cytotoxicity against human 786-0 cells; type: functional; summary of the method: as §2
[13] = tested on: ACHN; assay: Cytotoxicity against human ACHN cells; type: functional; summary of the method: as §2
[14] = tested on: CAKI-1; assay: Cytotoxicity against human CAKI1 cells; type: functional; summary of the method: as §2
[15] = tested on: TK-10; assay: Cytotoxicity against human TK10 cells; type: functional; summary of the method: as §2
[16] = tested on: MCF7; assay: Cytotoxicity against human MCF7 cells; type: functional; summary of the method: as §2
[17] = tested on: MDA-MB-231; assay: Cytotoxicity against human MDA-MB-231 cells; type: functional; summary of the method: as §2
[18] = tested on: T47D; assay: Cytotoxicity against human T47D cells; type: functional; summary of the method: as §2
[19] = tested on: K562; assay: as §1; type: functional; summary of the method: as §2; remark: listed apart in the source
[20] = tested on: HCT-15; assay: Cytotoxicity against human HCT15 cells; type: functional; summary of the method: as §2
[21] = tested on: K562; assay: Cell cycle arrest in human K562 cells assessed as accumulation at G0/G1 phase at 50 uM after 24 hrs by flow cytometry; type: functional
Summary of the method: (§3)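 K-562 human leukemia cells were grown in RPMI 1640 with 10% fetal calf serum, glutamine and penicillin/streptomycin at 37 °C in 5% CO₂. Cells were exposed to compound at 50 µM for 24 h, then pelleted and PBS-washed. They were fixed in ice-cold ethanol for 30 min, treated with 1 mg/mL RNase A at 37 °C for 30 min, and stained with propidium iodide and Triton X-100 for 30 min at room temperature in the dark. Per-phase and sub-G1 percentages came from flow cytometry gating.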

[22] = tested on: K562; assay: Cell cycle arrest in human K562 cells assessed as accumulation at S phase at 50 uM after 24 hrs by flow cytometry; type: functional; summary of the method: as §3
[23] = tested on: K562; assay: Cell cycle arrest in human K562 cells assessed as accumulation at G2/M phase at 50 uM after 24 hrs by flow cytometry; type: functional; summary of the method: as §3
[24] = tested on: MDA-MB-231; assay: Cell cycle arrest in human MDA-MB-231 cells assessed as accumulation of 2N cells at 9.0 uM after 24 hrs by flow cytometry; type: functional
[25] = tested on: MDA-MB-231; assay: Cell cycle arrest in human MDA-MB-231 cells assessed as accumulation of 2N cells at 36.0 uM after 24 hrs by flow cytometry; type: functional
[26] = tested on: MDA-MB-231; assay: Cell cycle arrest in human MDA-MB-231 cells assessed as accumulation at sub-G1 phase at 3.6 uM after 24 hrs by flow cytometry; type: functional
[27] = tested on: MDA-MB-231; assay: Cell cycle arrest in human MDA-MB-231 cells assessed as accumulation of 4N cells at 3.6 uM after 24 hrs by flow cytometry; type: functional
[28] = tested on: MDA-MB-231; assay: Cell cycle arrest in human MDA-MB-231 cells assessed as accumulation of 4N cells at 9.0 uM after 24 hrs by flow cytometry; type: functional
[29] = tested on: MDA-MB-231; assay: Cell cycle arrest in human MDA-MB-231 cells assessed as accumulation of 4N cells at 27.0 uM after 24 hrs by flow cytometry; type: functional
[30] = tested on: MDA-MB-231; assay: Cell cycle arrest in human MDA-MB-231 cells assessed as accumulation of >4N cells at 3.6 uM after 24 hrs by flow cytometry; type: functional
[31] = tested on: MDA-MB-231; assay: Cell cycle arrest in human MDA-MB-231 cells assessed as accumulation of 2N cells at 9.0 uM after 72 hrs by flow cytometry; type: functional
[32] = tested on: MDA-MB-231; assay: Cell cycle arrest in human MDA-MB-231 cells assessed as accumulation at sub-G1 phase at 36.0 uM after 72 hrs by flow cytometry; type: functional
[33] = tested on: MDA-MB-231; assay: Cell cycle arrest in human MDA-MB-231 cells assessed as accumulation of 4N cells at 3.6 uM after 72 hrs by flow cytometry; type: functional
[34] = tested on: MDA-MB-231; assay: Cell cycle arrest in human MDA-MB-231 cells assessed as accumulation of >4N cells at 27.0 uM after 72 hrs by flow cytometry; type: functional
[35] = tested on: MDA-MB-231 (Homo sapiens); assay: Induction of apoptosis in human MDA-MB-231 cells assessed as induction of caspase 8 activation at 36 uM after 72 hrs by colorimetric assay relative to control
[36] = tested on: MDA-MB-231 (Homo sapiens); assay: Induction of apoptosis in human MDA-MB-231 cells assessed as induction of caspase 9 activation at 36 uM after 72 hrs by colorimetric assay relative to control
[37] = read-out: LC50 (the source's name)

Nc1ccccc1C#C/C=C\C#Cc1ccccc1C(F)(F)F
Activity [1]: tde | pIC50 [2]: 5.05 | GI50 [3]: 1 µM | TGI [3]: 0.845 µM | CC50 [3, 37]: 62.7 µM | GI50 [4]: 1.17 µM | TGI [4]: 13.8 µM | CC50 [4, 37]: > 100 µM | GI50 [5]: 0.371 µM | TGI [5]: 20.3 µM | CC50 [5, 37]: > 100 µM | GI50 [6]: 0.65 µM | TGI [6]: 19.7 µM | CC50 [6, 37]: 64.3 µM | GI50 [7]: 0.396 µM | TGI [7]: 2.6 µM | CC50 [7, 37]: 26.8 µM | TGI [8]: 30.1 µM | CC50 [8, 37]: 80.2 µM | GI50 [9]: 0.536 µM | TGI [9]: 23.7 µM | CC50 [9, 37]: 58.4 µM | GI50 [10]: 0.349 µM | TGI [10]: 31.1 µM | CC50 [10, 37]: > 100 µM | GI50 [11]: 0.63 µM | TGI [11]: 0.959 µM | CC50 [11, 37]: 24.1 µM | GI50 [12]: 0.7 µM | TGI [12]: 17.7 µM | CC50 [12, 37]: 67 µM | GI50 [13]: 0.294 µM | TGI [13]: 15.7 µM | CC50 [13, 37]: 48.3 µM | GI50 [14]: 0.351 µM | TGI [14]: 13.2 µM | CC50 [14, 37]: 38 µM | GI50 [15]: 8.3 µM | TGI [15]: 27.9 µM | CC50 [15, 37]: 78.4 µM | GI50 [16]: 0.681 µM | TGI [16]: > 100 µM | CC50 [16, 37]: > 100 µM | GI50 [17]: 0.4 µM | TGI [17]: 1.68 µM | CC50 [17, 37]: 36.5 µM | GI50 [18]: 17 µM | TGI [18]: 49.6 µM | CC50 [18, 37]: > 100 µM | GI50 [19]: 1 µM | GI50 [20]: 1.26 µM | Activity [21]: 6.7% | Activity [22]: 19.3% | Activity [23]: 73.9% | Activity [24]: 9.3% | Activity [25]: 10.4% | Activity [26]: 23.6% | Activity [27]: 35.6% | Activity [28]: 33.6% | Activity [29]: 30.7% | Activity [30]: 31.3% | Activity [31]: 6.8% | Activity [32]: 69.3% | Activity [33]: 19.2% | Activity [34]: 12.8% | fold change (FC) [35]: 4 | fold change (FC) [36]: 3.9
